pIC50: −log10 of the molar value. ≈ marks a conversion by molar mass, not a printed value. Calls of active or inactive are those of the source. The calls are words filed in the database; no cut-off is given here.
Legend:
Klebsiella pneumoniae = assay: Antibacterial activity against Klebsiella pneumoniae MTCC 530; format: functional
Summary of the method: (§1)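 MIC determined against six bacterial strains over a range of concentrations, with 1% DMSO as the untreated control and novobiocin as the standard. Values are averages of n = 5.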

[1] = test system: Corynebacterium diphtheriae; assay: Antibacterial activity against Corynebacterium diphtheriae MTCC 116; format: functional; summary of the method: as §1
[2] = test system: Corynebacterium diphtheriae; assay: Antibacterial activity against Corynebacterium diphtheriae MTCC 116 assessed as cell wall degradation by measuring dead cells measured every 30 mins up to 180 mins by microscopic method; format: functional, organism-based
Summary of the method: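 C. diphtheriae was grown overnight in Loeffler medium and examined after treatment. Dead cells/cell debris were estimated every 30 min until whole-culture death. Total and dead cell stains were applied for 1 h in the dark at room temperature, then fluorescence was read at Ex 490/Em 525 and Ex 536/Em 617 nm, in triplicate.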

[3] = Cytotoxicity against human MCF7 cells assessed as cell viability after 6 hrs by MTT assay relative to control; format: cell-based; parameters: concentration or dose not given beside the values; details: read-out: Activity
Summary of the method: (§2)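 MTT assay on MCF-7 and MCF-10 cells (n = 4), with DMSO as control and doxorubicin as standard. Viability was read at several times after treatment and calculated as mean OD/control OD × 100%.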

[4] = molecular target: DNA gyrase (Staphylococcus aureus) (UniProt P0A0K8+P20831); assay: Inhibition of Staphylococcus aureus DNA gyrase assessed as reduction in relaxation of pBR322 DNA at 1.5 ug by […] analysis relative to control; format: protein-complex assay
Summary of the method: (§3)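 pBR322 DNA incubated with S. aureus DNA gyrase with or without compound (1.5 µg) and novobiocin as positive control. Products resolved by gel electrophoresis. IC50 from the dose–response curve; mean of duplicate or triplicate measurements.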

Erythrocyte [5] = assay: Hemolytic activity in human RBC assessed as membrane mortification by measuring […] stabilization by absorbance method relative to control; format: ADME, cell-based; parameters: concentration or dose not given beside the values
Summary of the method: (§4)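 Human red blood cell membrane stabilization tested at various concentrations (n = 4) in 96-well format, with distilled water taken as 100% hemolysis. Absorbance read-out; IC50 taken from the percentage inhibition versus concentration curve.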

MCF7 = assay: Cytotoxicity against human MCF7 cells after 8 hrs by MTT assay; format: cell-based; details: for Activity: human, mcf7, 8 h; summary of the method: as §2
Pseudomonas aeruginosa = assay: Antibacterial activity against Pseudomonas aeruginosa MTCC 424; format: functional; summary of the method: as §1
Streptococcus pyogenes = assay: Antibacterial activity against Streptococcus pyogenes MTCC 442; format: functional; summary of the method: as §1
DNA gyrase = DNA gyrase (Staphylococcus aureus, UniProt P0A0K8+P20831); assay: Inhibition of Staphylococcus aureus DNA gyrase assessed as reduction in relaxation of pBR322 DNA by […] analysis; format: protein-complex assay; summary of the method: as §3
Escherichia coli = assay: Antibacterial activity against Escherichia coli MTCC 443; format: functional; summary of the method: as §1
Erythrocyte [6] = assay: Hemolytic activity in human RBC assessed as membrane mortification by absorbance method; format: ADME, cell-based; summary of the method: as §4
Staphylococcus aureus = assay: Antibacterial activity against Staphylococcus aureus MTCC 96; format: functional; summary of the method: as §1
Erythrocyte [7] = assay: Hemolytic activity in human RBC assessed as mean absorbance (reference value: 0.1868 +/- 0.033); format: ADME, cell-based; summary of the method: as §4
MCF10 = assay: Cytotoxicity against human MCF10 cells after 8 hrs by MTT assay; format: cell-based; details: mcf10, 8 h; summary of the method: as §2
[8] = Cytotoxicity against human MCF7 cells assessed as cell viability after 4 hrs by MTT assay relative to control; format: cell-based; parameters: concentration or dose not given beside the values; details: read-out: Activity; summary of the method: as §2

Chain of DNA gyrase (Staphylococcus aureus) (P0A0K8 2-644 limits assumed): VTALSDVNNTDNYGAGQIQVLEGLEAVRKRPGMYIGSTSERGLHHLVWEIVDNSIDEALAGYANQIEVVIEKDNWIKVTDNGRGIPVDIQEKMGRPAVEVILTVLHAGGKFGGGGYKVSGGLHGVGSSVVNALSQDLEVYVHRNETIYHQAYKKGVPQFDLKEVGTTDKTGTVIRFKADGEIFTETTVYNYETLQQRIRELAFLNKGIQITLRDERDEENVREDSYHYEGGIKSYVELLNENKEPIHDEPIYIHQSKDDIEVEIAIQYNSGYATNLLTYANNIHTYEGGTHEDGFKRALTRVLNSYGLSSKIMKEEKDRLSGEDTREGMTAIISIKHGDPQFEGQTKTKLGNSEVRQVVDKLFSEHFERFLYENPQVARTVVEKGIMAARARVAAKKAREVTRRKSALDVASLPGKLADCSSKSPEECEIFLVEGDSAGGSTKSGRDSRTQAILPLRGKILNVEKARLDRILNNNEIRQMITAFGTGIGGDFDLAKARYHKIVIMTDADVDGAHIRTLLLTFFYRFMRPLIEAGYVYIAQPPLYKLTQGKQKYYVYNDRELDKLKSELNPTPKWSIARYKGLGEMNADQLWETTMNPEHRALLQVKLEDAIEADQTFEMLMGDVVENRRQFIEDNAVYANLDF
Chain of DNA gyrase (Staphylococcus aureus) (P20831 whole entry partner): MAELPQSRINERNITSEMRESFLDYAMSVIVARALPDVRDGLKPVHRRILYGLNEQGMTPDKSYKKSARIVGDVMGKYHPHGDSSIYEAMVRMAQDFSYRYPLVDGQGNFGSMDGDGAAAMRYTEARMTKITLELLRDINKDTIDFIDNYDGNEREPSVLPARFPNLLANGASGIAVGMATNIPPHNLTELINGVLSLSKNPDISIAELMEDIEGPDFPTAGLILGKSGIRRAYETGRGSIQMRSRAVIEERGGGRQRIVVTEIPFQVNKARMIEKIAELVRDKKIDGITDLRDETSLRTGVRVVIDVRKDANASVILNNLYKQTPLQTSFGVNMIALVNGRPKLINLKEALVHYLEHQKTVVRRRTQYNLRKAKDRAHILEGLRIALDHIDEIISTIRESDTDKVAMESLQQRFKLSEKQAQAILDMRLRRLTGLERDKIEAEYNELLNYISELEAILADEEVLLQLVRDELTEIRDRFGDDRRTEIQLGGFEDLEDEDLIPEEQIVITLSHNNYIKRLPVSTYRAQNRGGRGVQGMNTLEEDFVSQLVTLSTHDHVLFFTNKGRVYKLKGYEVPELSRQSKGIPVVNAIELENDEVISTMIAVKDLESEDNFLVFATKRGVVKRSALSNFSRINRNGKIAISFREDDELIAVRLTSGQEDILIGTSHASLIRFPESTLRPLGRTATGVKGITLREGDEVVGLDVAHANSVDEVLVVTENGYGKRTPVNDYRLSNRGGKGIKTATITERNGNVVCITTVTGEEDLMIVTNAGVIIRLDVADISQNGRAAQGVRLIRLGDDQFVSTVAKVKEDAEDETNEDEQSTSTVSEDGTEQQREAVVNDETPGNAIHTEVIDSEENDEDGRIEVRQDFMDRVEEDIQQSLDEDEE
Chain of DNA gyrase (P0A0K8 whole entry): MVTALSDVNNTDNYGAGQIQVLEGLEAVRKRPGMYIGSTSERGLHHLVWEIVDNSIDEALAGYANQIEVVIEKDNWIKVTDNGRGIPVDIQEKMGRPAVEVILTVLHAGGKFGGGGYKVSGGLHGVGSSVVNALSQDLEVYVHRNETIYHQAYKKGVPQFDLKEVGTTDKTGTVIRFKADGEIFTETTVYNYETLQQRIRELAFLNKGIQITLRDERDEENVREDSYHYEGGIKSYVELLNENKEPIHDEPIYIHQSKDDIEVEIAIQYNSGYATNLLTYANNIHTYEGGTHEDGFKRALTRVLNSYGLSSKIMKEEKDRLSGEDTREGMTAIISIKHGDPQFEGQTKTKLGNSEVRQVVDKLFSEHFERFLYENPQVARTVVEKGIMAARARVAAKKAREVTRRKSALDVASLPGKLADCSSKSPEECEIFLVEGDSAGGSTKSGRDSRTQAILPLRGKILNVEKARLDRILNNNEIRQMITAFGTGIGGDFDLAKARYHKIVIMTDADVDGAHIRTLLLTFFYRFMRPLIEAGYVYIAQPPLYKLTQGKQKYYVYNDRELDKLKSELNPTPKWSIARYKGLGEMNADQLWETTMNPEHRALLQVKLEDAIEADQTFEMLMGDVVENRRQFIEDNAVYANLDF
Chain of DNA gyrase (P20831 whole entry): as the sequence (P20831 whole entry partner) above

Compound | MIC (Klebsiella pneumoniae) | MIC [1] | Activity [2] | viability at 6 h [3] | inhibition [4] | Activity (Erythrocyte [5]) | Activity (MCF7) | MIC (Pseudomonas aeruginosa) | MIC (Streptococcus pyogenes) | pIC50 (DNA gyrase) | MIC (Escherichia coli) | IC50 (Erythrocyte [6]) | MIC (Staphylococcus aureus) | Activity (Erythrocyte [7]) | Activity (MCF10) | viability at 4 h [8] | pIC50 (MCF7; Homo sapiens, MCF7, 8 h)
COc1cc(OC)c2c(c1C(C)=O)OC(C)(C)[C@H](O)[C@@H]2O | 2.18 mg/L (≈ 7.36 µM) | 0.99 mg/L (≈ 3.34 µM) | Active | 16% | 78 to 94% | 85.31% | Dose-dependent effect | 4.52 mg/L (≈ 15.3 µM) | 2.85 mg/L (≈ 9.62 µM) | 8.00 | 2.24 mg/L (≈ 7.56 µM) | 0.88 mg/L (≈ 2.97 µM) | 0.92 mg/L (≈ 3.1 µM) | 0.3888 | Non-Toxic | 20% | 
COc1cc2c(c(OC)c1C(C)=O)[C@H](O)[C@H](O)C(C)(C)O2 | 3.88 mg/L (≈ 13.1 µM) | 1.28 mg/L (≈ 4.32 µM) | Active |  | 78 to 94% | 80.88% |  | 3.01 mg/L (≈ 10.2 µM) | 5.02 mg/L (≈ 16.9 µM) | 7.62 to 8.73 | 4.1 mg/L (≈ 13.8 µM) | 1 mg/L (≈ 3.38 µM) | 1.54 mg/L (≈ 5.2 µM) | 0.3611 |  |  | 
COc1cc(O)c2c(c1C(C)=O)OC(C)(C)C(OC)C2Cl (configuration not stated) | 0.72 mg/L (≈ 2.29 µM) | 0.68 mg/L (≈ 2.16 µM) | Active | 16% | 90% | 93.25% | Dose-dependent effect | 0.87 mg/L (≈ 2.76 µM) | 0.87 mg/L (≈ 2.76 µM) | 8.46 | 0.68 mg/L (≈ 2.16 µM) | 0.0102 mg/L (≈ 0.0324 µM) | 0.08 mg/L (≈ 0.254 µM) | 0.4242 | Non-Toxic | 20% | 
COc1cc(OC)c2c(c1C(C)=O)OC(C)(C)C(O)C2Br (configuration not stated) |  |  |  |  | 78 to 94% |  |  |  |  | 7.62 to 8.73 |  |  |  |  |  |  | 
COc1c(Br)c(OC)c(C(C)=O)c2c1C=CC(C)(C)O2 | 1.99 mg/L (≈ 5.83 µM) | 1.08 mg/L (≈ 3.17 µM) | Active |  | 78 to 94% | 86.16% |  | 3.12 mg/L (≈ 9.14 µM) | 2.04 mg/L (≈ 5.98 µM) | 7.62 to 8.73 | 2.13 mg/L (≈ 6.24 µM) | 0.124 mg/L (≈ 0.364 µM) | 0.99 mg/L (≈ 2.9 µM) | 0.3634 |  |  | 
COc1cc(O)c2c(c1C(C)=O)OC(C)(C)C=C2 | 0.9 mg/L (≈ 3.62 µM) | 0.82 mg/L (≈ 3.3 µM) | Active | 16% | 78 to 94% | 90.45% | Dose-dependent effect | 1.02 mg/L (≈ 4.11 µM) | 1 mg/L (≈ 4.03 µM) | 8.12 | 0.88 mg/L (≈ 3.54 µM) | 0.0182 mg/L (≈ 0.0733 µM) | 0.1 mg/L (≈ 0.403 µM) | 0.4624 | Non-Toxic | 20% | 
COc1cc(OC)c2c(c1C(C)=O)OC(C)(C)C(OC)C2F (configuration not stated) | 0.76 mg/L (≈ 2.43 µM) | 0.92 mg/L (≈ 2.95 µM) | Active | 16% | 78 to 94% | 85.15% | Dose-dependent effect | 0.94 mg/L (≈ 3.01 µM) | 0.94 mg/L (≈ 3.01 µM) | 8.02 | 0.92 mg/L (≈ 2.95 µM) | 0.0922 mg/L (≈ 0.295 µM) | 0.16 mg/L (≈ 0.512 µM) | 0.3947 | Non-Toxic | 20% | 
CO[C@@H]1[C@@H](OC(=O)c2ccc(C)[nH]2)[C@@H](O)[C@H](Oc2ccc3c(O)c(NC(=O)c4ccc(O)c(CC=C(C)C)c4)c(=O)oc3c2Cl)OC1(C)C |  |  |  |  | 86% |  |  |  |  |  |  |  |  |  |  |  | 
CO[C@@H]1[C@@H](OC(N)=O)[C@@H](O)[C@H](Oc2ccc3c(O)c(NC(=O)c4ccc(O)c(CC=C(C)C)c4)c(=O)oc3c2C)OC1(C)C [NOVOBIOCIN] | 0.5 to 0.75 mg/L (≈ 0.816 to 1.22 µM) | 1.32 mg/L (≈ 2.15 µM) |  |  |  |  |  | 1.75 to 100 mg/L (≈ 2.86 to 163 µM) | 3.24 mg/L (≈ 5.29 µM) |  | 4.94 to 5 mg/L (≈ 8.06 to 8.16 µM) |  | 0.78 to 0.92 mg/L (≈ 1.27 to 1.5 µM) |  |  |  | 
COc1cc(OC)c2c(c1C(C)=O)OC(C)(C)[C@@H](O)[C@H]2O | 0.92 mg/L (≈ 3.1 µM) | 0.9 mg/L (≈ 3.04 µM) | Active |  | 78 to 94% | 88.52% |  | 1.01 mg/L (≈ 3.41 µM) | 1.02 mg/L (≈ 3.44 µM) | 7.62 to 8.73 | 0.84 mg/L (≈ 2.83 µM) | 0.0094 mg/L (≈ 0.0317 µM) | 0.64 mg/L (≈ 2.16 µM) | 0.4046 |  |  | 
COc1cc(OS(=O)(=O)C(F)(F)F)c2c(c1C(C)=O)OC(C)(C)C=C2 | 0.64 mg/L (≈ 1.68 µM) | 0.04 mg/L (≈ 0.105 µM) | Active | 16% | 94% | 98.84% |  | 0.84 mg/L (≈ 2.21 µM) | 0.83 mg/L (≈ 2.18 µM) | 8.60 | 0.64 mg/L (≈ 1.68 µM) | 0.0012 mg/L (≈ 0.00316 µM) | 0.02 mg/L (≈ 0.0526 µM) | 0.4852 | Non-Toxic | 20% | 8.00
COc1cc2c(c(O)c1C(C)=O)C(=O)CC(C)(C)O2 | 2.24 mg/L (≈ 8.48 µM) | 1.02 mg/L (≈ 3.86 µM) | Active |  | 78 to 94% | 80.65% |  | 1.67 mg/L (≈ 6.32 µM) | 3.12 mg/L (≈ 11.8 µM) | 7.62 to 8.73 | 0.99 mg/L (≈ 3.75 µM) | 1.24 mg/L (≈ 4.69 µM) | 1 mg/L (≈ 3.78 µM) | 0.3841 |  |  | 
COc1ccc2c(c1)c(CC(=O)O)c(C)n2C(=O)c1ccc(Cl)cc1 [INDOMETHACIN] |  |  |  |  |  | 85.64% |  |  |  |  |  | 0.086 mg/L (≈ 0.24 µM) |  | 0.3834 |  |  | 
COc1cc(OC)c2c(c1C(C)=O)OC(C)(C)C(OC)C2Cl (configuration not stated) | 0.96 mg/L (≈ 2.92 µM) | 0.21 mg/L (≈ 0.639 µM) | Active |  | 78 to 94% | 86.37% |  | 1.02 mg/L (≈ 3.1 µM) | 1.07 mg/L (≈ 3.25 µM) | 7.62 to 8.73 | 1 mg/L (≈ 3.04 µM) | 0.222 mg/L (≈ 0.676 µM) | 0.18 mg/L (≈ 0.547 µM) | 0.3659 |  |  | 
